15 compounds from ChEMBL document CHEMBL1129060, “N6,C8-distributed adenosine derivatives as partial agonists for adenosine A1 receptors” (J Med Chem, 1996) can be followed below.

Molecules are shown by their SMILES. “And” between values parts separate entries of the source, which are not always exact repeats. Identical values can stand only once.

For one assay, the target named is Adenosine A2 receptor (Rattus norvegicus, UniProt P29276+P30543). The assay can be described thus: Displacement of [3H]-CGS- 21680 from Adenosine A2 receptor of rat striatal membranes. Format: cell membranes, Membrane. A general note: Loss of bound radioactivity is the signal in a displacement assay; it reports binding, not function.
Assay [1] concerns the target T1, Adenosine receptor A1 (Rattus norvegicus) (UniProt P25099).
T1 sequence (whole entry): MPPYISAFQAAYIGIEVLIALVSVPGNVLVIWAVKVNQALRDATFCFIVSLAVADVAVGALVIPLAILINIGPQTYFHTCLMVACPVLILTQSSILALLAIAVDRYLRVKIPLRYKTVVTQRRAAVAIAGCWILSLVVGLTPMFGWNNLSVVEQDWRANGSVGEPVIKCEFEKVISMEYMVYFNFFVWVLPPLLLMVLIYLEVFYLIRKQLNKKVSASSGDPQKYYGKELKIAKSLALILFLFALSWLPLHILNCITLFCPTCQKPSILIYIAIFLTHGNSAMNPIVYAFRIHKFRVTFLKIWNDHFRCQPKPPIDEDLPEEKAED
Kind of assay: Relative affinities for rat Adenosine A1 receptor in the presence and absence of GTP. In a few lines:
(§1)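 Rat cortical membranes. [3H]DPCPX displacement run with and without 1 mM GTP. The GTP shift is the ratio of apparent Ki with GTP to Ki without GTP. Data from two to three independent experiments, each in duplicate.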

The target in assay [2] is T2, Adenosine receptor A1 (Rattus norvegicus, UniProt P25099).
T2 sequence (P25099 whole entry): T1 sequence (whole entry)
Kind of assay: Displacement of [3H]DPCPX (with GTP) from Adenosine A1 receptor of rat cortical membrane. In a few lines:
(§2)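 Rat cerebral cortex membranes, antagonist radioligand [3H]DPCPX, displacement run both with and without 1 mM GTP. Apparent Ki derived under each condition; their ratio gives the GTP shift. Two to three independent experiments, each in duplicate.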

For assay [3], the system named is Rattus norvegicus. The assay can be described thus: Mean arterial pressure was recorded of conscious, normo tensive and unrestrained rats that received an intravenous infusion of drugs at a dose of 0.20 mg/kg. Format: functional, Artery. Particulars: dose 0.2 mg/kg; call rule not given here. In a few lines:
(§3)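 Adult male SPF Wistar rats (200-250 g), conscious, free-ranging, arterial catheter. 30 min accommodation, then 15 min baseline recording before i.v. infusion in 20% (v/v) DMSO/water. Arterial pressure and heart rate monitored continuously for 5.5 h. Vehicle-only controls; dosing 10:00-11:00 a.m. Maximum reduction from pre-administration level reported as mean ± SE.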

For assay [4], the system named is Rattus norvegicus. Kind of assay: Maximum reduction heart rate of ratat a dose of 0.20 mg/kg. Format: functional. The note with it: dose 0.2 mg/kg. In a few lines:
as §3

For assay [5], the system named is Rattus norvegicus. The assay can be described thus: Effect on heart rate was measured after intravenous administration (4.8 mg/kg) in rat. Format: functional. In a few lines:
(§4)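 Conscious, free-ranging, normotensive male SPF Wistar rats (200-250 g). Intravenous infusion in 20% (v/v) DMSO/water; vehicle-only controls. Arterial catheter; 30 min accommodation. Heart rate and arterial blood pressure recorded continuously from 15 min before dosing (baseline) through 5.5 h. Dosing done between 10:00 and 11:00 a.m. Values given as means ± SE.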

The test system of assay [6] is Rattus norvegicus. The assay can be described thus: Maximum reduction heart rate of rat at a dose of 0.20 mg/kg. Format: functional. The note with it: dose 0.2 mg/kg. In a few lines:
as §3

The target of assay [7] is T2, Adenosine receptor A1. Kind of assay: Displacement of [3H]DPCPX (without GTP) from Adenosine A1 receptor of rat cortical membrane. The procedure, abridged: as §2
Assay [8] deals with Rattus norvegicus. Kind of assay: Mean arterial pressure was recorded in conscious, normo tensive and unrestrained rats that received an intravenous infusion of drugs at a dose of 8 mg/kg. It counts as functional, Artery. The procedure, abridged: as §3
In assay [9] the test system is Rattus norvegicus. Kind of assay: Effect on heart rate was measured after intravenous administration (8 mg/kg) in rat. Format: functional. The procedure, abridged:
as §3

Assay [10] relates to Rattus norvegicus. The assay can be described thus: Maximum reduction heart rate of rat at a dose of 8.0 mg/kg. It counts as functional. In a few lines: as §3
The target of assay [11] is T2, Adenosine receptor A1. Kind of assay: Binding affinity for adenosine A1 receptor from rat cortical membrane using [3H]DPCPX without GTP. The procedure, abridged: as §1
The test system of assay [12] is Rattus norvegicus. The assay can be described thus: Mean arterial pressure was recorded in conscious, normo tensive and unrestrained rats that received an intravenous infusion of drugs at a dose of 4.8 mg/kg. Format: functional, Artery. In a few lines: as §4
Assay [13] has as its system Rattus norvegicus. Kind of assay: Maximum reduction heart rate of rat at a dose of 4.8 mg/kg. It counts as functional. In a few lines:
as §4

On to `CCCCNc1nc2c(N)ncnc2n1[C@@H]1O[C@H](CO)[C@@H](O)[C@H]1O`, for which the Ki (in general, the equilibrium dissociation constant of an inhibitor or competing ligand from its target) is 11500 nM at Adenosine A2 receptor and 45500 nM on Adenosine receptor A1 [2]. Further, the GTP shift in assay [1] was 4.
`OC[C@H]1O[C@@H](n2cnc3c(NC4CCCC4)ncnc32)[C@H](O)[C@@H]1O` [N6-CYCLOPENTYLADENOSINE]: at Adenosine A2 receptor, the Ki was determined as 580 nM. Further, the MAP in the assay with Rattus norvegicus [3] stood at 109 mmHg. In addition, the Reduction in the assay with Rattus norvegicus [4] and with Rattus norvegicus [6] was 54% in each case. In addition, the Heart rate in the assay on Rattus norvegicus [5] stood at 345 beats min-1.
Regarding `CCNc1nc2c(N)ncnc2n1C1O[C@H](CO)[C@@H](O)[C@H]1O` (some centres not stated), the inhibition constant Ki on Adenosine A2 receptor was found to be 3970 nM; at Adenosine receptor A1 [7] (read-out: Ki), 6560 nM; on Adenosine receptor A1 [2], 23800 nM. Moreover, the GTP shift in assay [1] was 3.6.
In the case of `CCCCNc1nc2c(NC3CCCC3)ncnc2n1C1O[C@H](CO)[C@@H](O)[C@H]1O` (some centres not stated), the Ki on Adenosine A2 receptor was 12400 nM; at Adenosine receptor A1 [7] (read-out: Ki) it was 500 nM; on Adenosine receptor A1 [2], 1130 nM. In the assay with Rattus norvegicus [8], this compound returned an MAP of 94 mmHg. For the same compound, the Heart rate in the assay with Rattus norvegicus [9] is listed as 348 beats min-1. For the same compound, the GTP shift in [1] stood at 2.3. In addition, the Reduction with Rattus norvegicus [10] is 8% and 11%.
Turning to `Nc1ncnc2c1nc(NC1CCCC1)n2C1O[C@H](CO)[C@@H](O)[C@H]1O` (some centres not stated), the Ki entry at Adenosine receptor A1 [7] is reported as “Not Active”.
In the case of `CCCNc1nc2c(N)ncnc2n1C1O[C@H](CO)[C@@H](O)[C@H]1O` (some centres not stated), the Ki was 4960 nM at Adenosine A2 receptor, 5960 nM on Adenosine receptor A1 [7] (read-out: Ki) and 34700 nM on Adenosine receptor A1 [2]. In addition, the GTP shift in [1] was 5.8.
For the compound `CNc1nc2c(NC3CCCC3)ncnc2n1[C@@H]1O[C@H](CO)[C@@H](O)[C@H]1O`, the results for the Ki on Adenosine A2 receptor, on Adenosine receptor A1 [11] and on Adenosine receptor A1 [2] were 20800 nM, 260 nM and 980 nM, respectively. Further, the GTP shift in assay [1] worked out at 3.8. Further, the MAP in the assay on Rattus norvegicus [12] is listed as 105 mmHg. For the same compound, the Reduction in the assay with Rattus norvegicus [13] was 34% and 50%. The Heart rate in the assay with Rattus norvegicus [5] is recorded as 334 beats min-1.
As to `CCCCNc1ncnc2c1nc(NC1CCCC1)n2[C@@H]1O[C@H](CO)[C@@H](O)[C@H]1O`, the figures for the Ki on Adenosine A2 receptor, on Adenosine receptor A1 [7] (read-out: Ki) and at Adenosine receptor A1 [2] were 35300 nM, 760 nM and 860 nM, respectively. For the same compound, the GTP shift in assay [1] came to 1.1.
In the case of `CNc1nc2c(N)ncnc2n1[C@@H]1O[C@H](CO)[C@@H](O)[C@H]1O`, the results for the Ki at Adenosine A2 receptor, on Adenosine receptor A1 [7] (read-out: Ki) and on Adenosine receptor A1 [2] were 1850 nM, 2420 nM and 18600 nM, respectively. Besides, the GTP shift in assay [1] amounted to 7.7.
`OC[C@H]1O[C@@H](n2c(NC3CCCC3)nc3c(NC4CCCC4)ncnc32)[C@H](O)[C@@H]1O`: the Ki turned out to be 45500 nM on Adenosine A2 receptor, 1090 nM on Adenosine receptor A1 [7] (read-out: Ki) and 1280 nM on Adenosine receptor A1 [2]. The MAP in the assay with Rattus norvegicus [8] was 94 mmHg. Moreover, the Heart rate in the assay on Rattus norvegicus [9] was 329 beats min-1. Besides, in [1], the GTP shift stood at 1.2. Moreover, in the assay on Rattus norvegicus [10], the Reduction was 2% and 3%.
For `CCCNc1ncnc2c1nc(NC1CCCC1)n2C1O[C@H](CO)[C@@H](O)[C@H]1O` (some centres not stated), the Ki at Adenosine A2 receptor was 59400 nM; on Adenosine receptor A1 [7] (read-out: Ki), 1590 nM; on Adenosine receptor A1 [2] it was 1760 nM. Also, the GTP shift in assay [1] turned out to be 1.1.
Take `CCNc1nc2c(NC3CCCC3)ncnc2n1[C@@H]1O[C@H](CO)[C@@H](O)[C@H]1O`: the Ki on Adenosine A2 receptor was found to be 10100 nM; at Adenosine receptor A1 [7] (read-out: Ki), 470 nM; at Adenosine receptor A1 [2] it was 1330 nM. For the same compound, the GTP shift in assay [1] came out at 2.8. The MAP in the assay on Rattus norvegicus [12] amounted to 100 mmHg. For the same compound, in the assay with Rattus norvegicus [13], the Reduction was 25% and 24%. In the assay on Rattus norvegicus [5], this compound yielded a Heart rate of 350 beats min-1.
Regarding `CCCNc1nc2c(NC3CCCC3)ncnc2n1[C@@H]1O[C@H](CO)[C@@H](O)[C@H]1O`, the Ki at Adenosine A2 receptor is 7670 nM; at Adenosine receptor A1 [7] (read-out: Ki) it was 350 nM; on Adenosine receptor A1 [2], 1050 nM. The GTP shift in assay [1] was determined as 3. This compound had an MAP in the assay on Rattus norvegicus [12] of 90 mmHg. In addition, the Reduction in the assay with Rattus norvegicus [13] was 20% and 15%. In the assay on Rattus norvegicus [5], this compound gave a Heart rate of 344 beats min-1.
`CNc1ncnc2c1nc(NC1CCCC1)n2[C@@H]1O[C@H](CO)[C@@H](O)[C@H]1O`: the Ki turned out to be 101000 nM at Adenosine A2 receptor, 5610 nM at Adenosine receptor A1 [7] (read-out: Ki) and 15700 nM at Adenosine receptor A1 [2]. Moreover, in assay [1], the GTP shift turned out to be 2.8.
Consider `CCNc1ncnc2c1nc(NC1CCCC1)n2[C@@H]1O[C@H](CO)[C@@H](O)[C@H]1O`, for which the figures for the Ki on Adenosine A2 receptor, at Adenosine receptor A1 [7] (read-out: Ki) and at Adenosine receptor A1 [2] were 30200 nM, 310 nM and 1260 nM, respectively. Further, the GTP shift in assay [1] was 4.1.
